GPR7 antagonist – human neuropeptides B/W receptor 1 antagonism | AID 1861 | hit rate 1.1% among 290,000 | inhibition, % at 4.4 µM | GPR7-expressing cells, fluorescence antagonist assay | P48145; in the data active means inhibition above about 16%, passing the limit was not always enough;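 further: cells stimulated with the agonist NPW; 0% = agonist with vehicle and 100% = vehicle without agonist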
Target sequence (P48145 whole entry, looked up): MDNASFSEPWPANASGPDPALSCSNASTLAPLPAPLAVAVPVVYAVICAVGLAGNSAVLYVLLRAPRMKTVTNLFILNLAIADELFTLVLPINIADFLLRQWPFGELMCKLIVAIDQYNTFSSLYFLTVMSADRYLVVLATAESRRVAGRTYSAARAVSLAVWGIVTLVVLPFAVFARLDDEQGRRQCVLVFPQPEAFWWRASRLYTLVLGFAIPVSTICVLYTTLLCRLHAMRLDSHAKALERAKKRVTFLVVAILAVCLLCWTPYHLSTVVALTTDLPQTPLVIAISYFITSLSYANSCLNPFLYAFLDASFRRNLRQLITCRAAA
GalR3 antag – antagonists of human GalR3; inhibition, % at 3 µM; AID 651719; HEK293 GalR3-CNG cAMP membrane potential fluorescence; galR3 body fused to GalR1 C-terminus; O60755; hit rate 0.44% among 360,000;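 active means inhibition above the screen-wide average plus 3 SD, cut at about 13% in these data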;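 further: forskolin and galanin both at EC90 stimulate the cells; cAMP rise reported by CNG channel membrane potential dye signal; 0% = forskolin plus galanin with DMSO and 100% = forskolin alone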
Target sequence (O60755 1-299 limits assumed): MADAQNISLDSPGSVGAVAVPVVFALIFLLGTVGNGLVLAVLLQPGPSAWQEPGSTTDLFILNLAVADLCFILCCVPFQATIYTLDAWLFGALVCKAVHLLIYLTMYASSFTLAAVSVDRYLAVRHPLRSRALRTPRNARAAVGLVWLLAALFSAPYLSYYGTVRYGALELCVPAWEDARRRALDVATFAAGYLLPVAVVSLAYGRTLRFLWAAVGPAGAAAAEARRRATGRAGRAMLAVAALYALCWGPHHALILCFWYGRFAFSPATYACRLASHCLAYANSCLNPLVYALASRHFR
CHO parental Ca – counter-screen for OX1R antagonists: effect in parental CHO cells | hit rate 0.63% among 330,000 | AID 463079 | parental CHO-K1, ATP-induced calcium, Fluo-8 fluorescence | inhibition, % at 5.6 µM;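 active means inhibition above that plate's mean sample inhibition plus 3 SD, cut at about 26% in these data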;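 further: 0% = ATP-challenged DMSO wells and 100% = DMSO wells without ATP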
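material = parental CHO cells | also added = ATP as calcium-mobilizing challenge | dosing = single point at 5.6 µM | detection = intracellular calcium via Fluo-8 no-wash fluorescent dye | read-out = % inhibition | benchmarks = low control ATP plus DMSO, high control DMSO only | repeats = one well per compound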
OX1R antag-1 – blocks the human orexin 1 receptor; O43613; CHO/OX1R cells, Fluo-8 calcium fluorescence, orexin A; inhibition, % at 5 µM; hit rate 0.43% among 330,000;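 active means inhibition above its plate's threshold, mean inhibition of all tested compounds on the plate plus 3 SD, cut at about 37% in these data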;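 further: 0% = orexin A challenge wells and 100% = SB-334867-A antagonist wells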
OX1R antag-2 – blocks the human orexin 1 receptor; inhibition, % at 6.6 µM; OX1R-expressing cells, FRET antagonist read-out; O43613; hit rate 1.8% among 330,000; in the data active means inhibition mostly above about 38%, no sharp cut-off; inactive means mostly below about 40%;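 further: 0% = agonist challenge alone and 100% = reference antagonist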
OX1R Fluo8 conf – OX1R (human) antagonism, confirmed. CHO/OX1R cells, orexin A calcium Fluo-8 fluorescence. shares compounds with OX1R antag-1. hit rate 38% among 1,100. inhibition, % at 5 µM. AID 492963; in the data active means inhibition above about 29%;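 further: 0% = agonist challenge alone and 100% = reference antagonist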
CHO Ca triplic – signal in parental CHO cells, OX1R antagonist counter-screen; hit rate 9.3% among 1,100; inhibition, % at 5.6 µM; parental CHO-K1, ATP-induced calcium, Fluo-8 fluorescence; shares compounds with OX1R antag-1;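 active means inhibition above a per-plate limit, the mean inhibition of that plate's test compounds plus 3 SD, cut at about 25% in these data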;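 further: 0% = ATP challenge with DMSO and 100% = DMSO without ATP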
OX1R HTRF conf – confirmation of human orexin 1 receptor antagonists, HTRF format | inhibition, % at 6.6 µM | hit rate 49% among 1,800 | OX1R-expressing cells, HTRF antagonist assay | shares compounds with OX1R antag-2; in the data active means inhibition above about 55%;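 further: CHO cells expressing OX1R stimulated with orexin A at about EC80; 0% = agonist challenge alone and 100% = reference antagonist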
CHO-K1 HTRF – counter-screen for OX1R antagonists: effect in parental CHO-K1 cells; shares compounds with OX1R antag-2; HTRF counterscreen; inhibition, % at 6.6 µM; hit rate 48% among 1,800; in the data active means inhibition above about 17%;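 further: 0% = agonist challenge with vehicle and 100% = vehicle alone without agonist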
The depositor's hits bear a star; / = no result given. An excerpt weighted towards active compounds, which were near 3.1% of everything screened.

SMILES	GPR7 antagonist	GalR3 antag	CHO parental Ca	OX1R antag-1	OX1R antag-2	OX1R Fluo8 conf	CHO Ca triplic	OX1R HTRF conf	CHO-K1 HTRF
O=C1CSc2ccc(S(=O)(=O)CCC(=O)NC3CCCCC3)cc2N1	-6	-5	-9	-3	3	/	/	/	/
CC(=O)c1c(C)[nH]c(C(=O)CSc2nc3ccccc3c(=O)n2CCCO)c1C	-7	-5	-11	28	1	14	-3	/	/
COCCCNC(=O)N1c2ccccc2Sc2ccccc21	-12	-7	-10	-10	-1	/	/	/	/
Cc1ccc2nc(-c3ccc(CN4CCC5(CC4)CNc4ccccc45)cc3)c(-c3ccccc3)nc2c1	/	-4	/	/	/	/	/	/	/
O=C(NCCCN1CCOCC1)c1sc2cc(Cl)ccc2c1Cl	0	-5	-1	-35	9	/	/	/	/
N=c1oc2cc(O)ccc2cc1C(=O)Nc1nc2ccccc2s1	-4	-2	0	2	37	/	/	/	/
O=C(NC(Cc1c[nH]c2ccccc12)C(=O)N/N=C/c1cccnc1)c1cccs1 (centres undefined)	-9	10	-18	37	71*	24	-4	54	0
COc1ccc(-c2csc(NC(=O)CS(=O)(=O)c3ccc(F)cc3)n2)cc1OC	/	-3	14	28	76*	15	-2	25	4
Cn1c(=O)c(C(=O)COC(=O)c2cc(-c3ccco3)nc3ccccc23)c(N)n(CC2CC2)c1=O	-4	/	8	37	69*	26	-4	64*	3
CCOC(=O)Cn1cc(Cl)cc(C(=O)Nc2ccccc2)c1=O	-7	-8	-17	-20	6	/	/	/	/
Cc1c(C(=O)OC(C)C(=O)N(C)Cc2ccccc2)oc2ccccc12 (centres undefined)	/	-1	-19	53*	86*	53*	-10	88*	4
O=C(O)C(CCc1ccccc1)(Cc1ccccc1)C(=O)O	/	-4	/	/	/	/	/	/	/
CC(C)(C)C(=O)Nc1sc2c(c1-c1nc3ccccc3[nH]1)CCCC2	-6	-7	-29	80*	56*	14	-8	56*	1
CN(C)/C=C/C1=C([N+](=O)[O-])C(c2cccc([N+](=O)[O-])c2)NC(=O)N1 (centres undefined)	-8	-8	-8	36	88*	0	1	37	29*
Nn1c(-c2cccs2)nc2sc3c(c2c1=O)CCCC3	-9	-2	-31	45*	111*	20	5	81*	6
Cc1cccc2sc(N(CCCN(C)C)C(=O)CN3C(=O)c4ccccc4C3=O)nc12	-2	-9	-1	-19	6	/	/	/	/
Cc1c2ccccc2nc2c(F)c(N(C)C)c(F)c(F)c12	1	-1	5	50*	82*	71*	16	93*	12
COc1ccc(-c2cnc3c(NC=O)cc(-c4cc(OC)c(OC)c(OC)c4)cn23)cc1OC	/	4	/	/	/	/	/	/	/
Cc1cc(C)c2c(N)c(C(=O)N/N=C/c3cccs3)sc2n1	-7	-1	1	53*	85*	-2	-10	95*	7
NC(=O)c1c(NC(=O)c2cc3ccccc3o2)sc2c1CCC2	-7	-1	-8	22	106*	5	9	85*	14
COC(=O)N/N=C/c1ccc(-c2ccc(C)c(Cl)c2)o1	-4	3	-5	-24	8	/	/	/	/
Cc1ccccc1NS(=O)(=O)c1cc(C(=O)NCCSC2CCCCC2)ccc1C	-7	-5	-6	60*	21	4	-12	/	/
Cc1ccc(C(=O)NCCCN2CCOCC2)c(C)c1	-14	-8	5	3	11	/	/	/	/
Cn1c(CCCOc2ccc(Cl)cc2Cl)nnc1SCC(=O)Nc1nccs1	-4	-1	3	38	14	7	-5	/	/
Fc1ccc2nc3[nH]c4ccccc4c3nc2c1	-6	-5	7	36	98*	10	-3	64*	2
SMILES	GPR7 antagonist	GalR3 antag	CHO parental Ca	OX1R antag-1	OX1R antag-2	OX1R Fluo8 conf	CHO Ca triplic	OX1R HTRF conf	CHO-K1 HTRF
COc1ccc(OC)c(/C=N/NC(=O)c2cc3c(OC)cccc3[nH]2)c1	1	3	-23	71*	101*	32*	-14	89*	10
CC1(C(=O)OCC(=O)Nc2nc(-c3ccc(F)c(F)c3)cs2)CC1(Cl)Cl (centres undefined)	7	-3	18	28	32	14	-2	/	/
Cc1nn(C)c(C(=O)Nc2ccc(Cl)c([N+](=O)[O-])c2)c1Cl	-5	-3	3	36	5	2	0	/	/
COc1cccc(OC)c1C(=O)Nc1cccc(-n2cnnn2)c1	0	-5	-19	26	88*	28	-5	80*	0
CCNC(=O)C12CCC(C)(C(=O)O1)C2(C)C (centres undefined)	-19	6	5	22	3	7	1	/	/
C=CCn1c(SCc2ccccc2C#N)nnc1-c1cc(Br)ccc1O	1	-6	17	53*	53*	11	23	31	-2
Cc1ccc2c(c1)Cc1nc3ccccc3nc1-2	-3	-5	-13	40	87*	33*	12	90*	8
CNC(=O)C1CN(C(=O)c2cccc(S(=O)(=O)N3c4ccccc4CC3C)c2)c2ccccc2O1 (centres undefined)	/	-2	-13	36	40*	20	-8	59*	-5
Cc1ccc2nc(-c3ccc(NC(=S)NC(=O)C(C)C)cc3)sc2c1	-1	-9	7	-9	14	/	/	/	/
Cc1ccc(C)c(OCC(=O)Nc2cccc(S(=O)(=O)NC3=NCCCCC3)c2)c1	-6	-4	21	12	33	/	/	/	/
CC1CCC(CN2CCN=C2Nc2ccccc2)CC1 (centres undefined)	0	-7	-21	-7	22	/	/	/	/
c1ccc(-c2cn(-c3ccccc3)c3[n+]2CCS3)cc1	-7	0	11	-2	24	/	/	/	/
Cc1ccccc1NC(=O)c1cccc(C(=O)Nc2ccccc2C)c1	/	-3	-9	-34	11	/	/	/	/
CC(C)N(Cc1ccccc1)C(=O)CN1C(=O)NC(Cc2ccccc2)(c2ccccc2)C1=O (centres undefined)	-9	0	-17	28	81*	42*	-14	87*	-15
COC(=O)C1=C(C)NC2=C(C(=O)CCC2)C1c1cn(Cc2ccc(Br)cc2)nc1-c1ccccc1 (centres undefined)	-2	12	-4	35	75*	1	-18	52	-17

High-throughput results deposited in PubChem BioAssay by The Scripps Research Institute Molecular Screening Center.
